≈ marks a conversion by molar mass, not a printed value.
Assays:
[1] = tested on: Mycobacterium tuberculosis; assay: Antibacterial activity against Mycobacterium tuberculosis H37Rv ATCC 27294T assessed as ofloxacin MIC at 1 ug/ml after 7 days by microdilution checkerboard assay; format: functional; settings: 168 h
Summary of the method: (§1)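 Two-dimensional checkerboard in H37Rv at 10^5 CFU/ml in MB7H9/OADC. Partner drug (amikacin, EtBr, isoniazid, ofloxacin or rifampin) two-fold serially diluted across columns 3-11. Test compound two-fold serially diluted down rows 2-6. Plates incubated 7 days at 37 °C, then MTT added overnight. […] Run in triplicate.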

[2] = tested on: Mycobacterium tuberculosis; assay: Antibacterial activity against Mycobacterium tuberculosis H37Rv ATCC 27294T assessed as amikacin MIC at 2 ug/ml after 7 days by microdilution checkerboard assay; format: functional; settings: 168 h; summary of the method: as §1
[3] = tested on: Mycobacterium tuberculosis; assay: Antibacterial activity against Mycobacterium tuberculosis H37Rv ATCC 27294T assessed as amikacin MIC at 4 ug/ml after 7 days by microdilution checkerboard assay; format: functional; settings: 168 h; summary of the method: as §1
[4] = tested on: Mycobacterium tuberculosis; assay: Anti-tubercular activity against Mycobacterium tuberculosis H37Rv ATCC 27294T after 7 days by mircodilution method; format: functional; settings: 168 h
Summary of the method: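 H37Rv grown static in MB7H9 + 10% OADC at 37 °C to OD600 0.8, then diluted to about 10^5 cells/ml. Mixed 1:1 with two-fold serial dilutions in MB7H9/OADC and incubated 7 days at 37 °C. MTT added to final 2.5% and plates incubated overnight. MIC is the lowest concentration with no colour change. Run in triplicate.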

[5] = tested on: Mycobacterium tuberculosis; assay: Antibacterial activity against Mycobacterium tuberculosis H37Rv ATCC 27294T assessed as amikacin MIC at 1 ug/ml after 7 days by microdilution checkerboard assay; format: functional; settings: 168 h; summary of the method: as §1
[6] = tested on: Mycobacterium tuberculosis; assay: Antibacterial activity against Mycobacterium tuberculosis H37Rv ATCC 27294T assessed as ofloxacin MIC at 4 ug/ml after 7 days by microdilution checkerboard assay; format: functional; settings: 168 h; summary of the method: as §1
[7] = tested on: Mycobacterium tuberculosis; assay: Antibacterial activity against Mycobacterium tuberculosis H37Rv ATCC 27294T assessed as ethidium bromide MIC at 2 ug/ml after 7 days by microdilution checkerboard assay; format: functional; settings: 168 h; summary of the method: as §1
[8] = tested on: Mycobacterium tuberculosis; assay: Antibacterial activity against Mycobacterium tuberculosis H37Rv ATCC 27294T assessed as ethidium bromide MIC at 1 ug/ml after 7 days by microdilution checkerboard assay; format: functional; settings: 168 h; summary of the method: as §1
[9] = Cytotoxicity against human MDM assessed as cell viability after 3 days by Alamar blue dye-based fluorocytometric analysis relative to control; settings: 72 h
[10] = tested on: Mycobacterium tuberculosis; assay: Antibacterial activity against Mycobacterium tuberculosis H37Rv ATCC 27294T assessed as isoniazid MIC at 4 ug/ml after 7 days by microdilution checkerboard; format: functional; settings: 168 h; summary of the method: as §1
[11] = tested on: Mycobacterium tuberculosis; assay: Antibacterial activity against Mycobacterium tuberculosis H37Rv ATCC 27294T assessed as ethidium bromide MIC at 0.5 ug/ml after 7 days by microdilution checkerboard assay; format: functional; settings: 168 h; summary of the method: as §1
[12] = tested on: Mycobacterium tuberculosis; assay: Antibacterial activity against Mycobacterium tuberculosis H37Rv ATCC 27294T assessed as ethidium bromide MIC at 0.25 ug/ml after 7 days by microdilution checkerboard assay; format: functional; settings: 168 h; summary of the method: as §1
[13] = tested on: Mycobacterium tuberculosis; assay: Antibacterial activity against Mycobacterium tuberculosis H37Rv ATCC 27294T assessed as rifampin MIC at 1 ug/ml after 7 days by microdilution checkerboard assay; format: functional; settings: 168 h
Summary of the method: (§2)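 M. tuberculosis H37Rv grown in MB7H9 + 10% OADC at 37 °C to OD600 0.8; plates inoculated at 10^5 CFU/ml. Rifampicin two-fold serially diluted across columns, test compound two-fold diluted down rows (two-dimensional checkerboard). Sealed, 37 °C for seven days, then MTT added and incubated overnight. MIC read as no colour change. Triplicate.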

[14] = tested on: Mycobacterium tuberculosis; assay: Antibacterial activity against Mycobacterium tuberculosis H37Rv ATCC 27294T assessed as ethidium bromide MIC at 4 ug/ml after 7 days by microdilution checkerboard assay; format: functional; settings: 168 h; summary of the method: as §1
[15] = tested on: Mycobacterium tuberculosis; assay: Antibacterial activity against Mycobacterium tuberculosis H37Rv ATCC 27294T assessed as ofloxacin MIC at 0.12 ug/ml after 7 days by microdilution checkerboard assay; format: functional; settings: 168 h; summary of the method: as §1
[16] = tested on: Mycobacterium tuberculosis; assay: Antibacterial activity against Mycobacterium tuberculosis H37Rv ATCC 27294T assessed as amikacin MIC at 8 ug/ml after 7 days by microdilution checkerboard assay; format: functional; settings: 168 h; summary of the method: as §1
[17] = tested on: Mycobacterium tuberculosis; assay: Antibacterial activity against Mycobacterium tuberculosis H37Rv ATCC 27294T assessed as amikacin MIC at 0.12 ug/ml after 7 days by microdilution checkerboard assay; format: functional; settings: 168 h; summary of the method: as §1
[18] = tested on: Mycobacterium tuberculosis; assay: Antibacterial activity against Mycobacterium tuberculosis H37Rv ATCC 27294T assessed as rifampin MIC at 8 ug/ml after 7 days by microdilution checkerboard assay; format: functional; settings: 168 h; summary of the method: as §2
[19] = tested on: Mycobacterium tuberculosis; assay: Antibacterial activity against Mycobacterium tuberculosis H37Rv ATCC 27294T assessed as ofloxacin MIC at 2 ug/ml after 7 days by microdilution checkerboard assay; format: functional; settings: 168 h; summary of the method: as §1
[20] = tested on: Mycobacterium tuberculosis; assay: Antibacterial activity against Mycobacterium tuberculosis H37Rv ATCC 27294T assessed as isoniazid MIC at 0.12 ug/ml after 7 days by microdilution checkerboard assay; format: functional; settings: 168 h; summary of the method: as §1
[21] = tested on: Mycolicibacterium smegmatis; assay: Anti-tubercular activity against Mycobacterium smegmatis MC2 155 ATCC 700084 after 3 days by microdilution method; format: functional; settings: MC2 155 ATCC 700084, 72 h
Summary of the method: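 M. smegmatis mc2155 grown in MB7H9 + 10% OADC at 37 °C with shaking to OD600 0.8. Inoculum set to 0.5 McFarland, diluted 1:100, and mixed 1:1 with two-fold serial dilutions in MB7H9. Plates incubated 3 days at 37 °C with growth and sterility controls. MIC taken as the lowest concentration with no visible growth.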

[22] = tested on: Mycobacterium tuberculosis; assay: Antibacterial activity against Mycobacterium tuberculosis H37Rv ATCC 27294T assessed as isoniazid MIC at 0.25 ug/ml after 7 days by microdilution checkerboard assay; format: functional; settings: 168 h; summary of the method: as §1
[23] = tested on: Mycobacterium tuberculosis; assay: Antibacterial activity against Mycobacterium tuberculosis H37Rv ATCC 27294T assessed as ethidium bromide MIC at 0.12 ug/ml after 7 days by microdilution checkerboard assay; format: functional; settings: 168 h; summary of the method: as §1
[24] = tested on: Mycobacterium tuberculosis; assay: Antibacterial activity against Mycobacterium tuberculosis H37Rv ATCC 27294T assessed as rifampin MIC at 4 ug/ml after 7 days by microdilution checkerboard assay; format: functional; settings: 168 h; summary of the method: as §2
[25] = tested on: Mycobacterium tuberculosis; assay: Antibacterial activity against Mycobacterium tuberculosis H37Rv ATCC 27294T assessed as rifampin MIC at 0.12 ug/ml after 7 days by microdilution checkerboard assay; format: functional; settings: 168 h; summary of the method: as §1
[26] = tested on: Mycobacterium tuberculosis; assay: Antibacterial activity against Mycobacterium tuberculosis H37Rv ATCC 27294T assessed as rifampin MIC at 2 ug/ml after 7 days by microdilution checkerboard assay; format: functional; settings: 168 h; summary of the method: as §2
[27] = tested on: Mycobacterium tuberculosis; assay: Antibacterial activity against Mycobacterium tuberculosis H37Rv ATCC 27294T assessed as ofloxacin MIC at 0.25 ug/ml after 7 days by microdilution checkerboard assay; format: functional; settings: 168 h; summary of the method: as §1
[28] = tested on: Mycobacterium tuberculosis; assay: Antibacterial activity against Mycobacterium tuberculosis H37Rv ATCC 27294T assessed as ofloxacin MIC at 0.5 ug/ml after 7 days by microdilution checkerboard assay; format: functional; settings: 168 h; summary of the method: as §1
[29] = tested on: Mycobacterium tuberculosis; assay: Antibacterial activity against Mycobacterium tuberculosis H37Rv ATCC 27294T assessed as ethidium bromide MIC at 8 ug/ml after 7 days by microdilution checkerboard assay; format: functional; settings: 168 h; summary of the method: as §1
[30] = tested on: Mycobacterium tuberculosis; assay: Antibacterial activity against Mycobacterium tuberculosis H37Rv ATCC 27294T assessed as isoniazid MIC at 0.5 ug/ml after 7 days by microdilution checkerboard assay; format: functional; settings: 168 h; summary of the method: as §1
[31] = tested on: Mycobacterium tuberculosis; assay: Antibacterial activity against Mycobacterium tuberculosis H37Rv ATCC 27294T assessed as isoniazid MIC at 8 ug/ml after 7 days by microdilution checkerboard assay; format: functional; settings: 168 h; summary of the method: as §1
[32] = tested on: Mycobacterium tuberculosis; assay: Antibacterial activity against Mycobacterium tuberculosis H37Rv ATCC 27294T assessed as isoniazid MIC at 2 ug/ml after 7 days by microdilution checkerboard assay; format: functional; settings: 168 h; summary of the method: as §1
[33] = tested on: Mycobacterium tuberculosis; assay: Antibacterial activity against Mycobacterium tuberculosis H37Rv ATCC 27294T assessed as rifampin MIC at 0.25 ug/ml after 7 days by microdilution checkerboard assay; format: functional; settings: 168 h; summary of the method: as §1
[34] = tested on: Mycobacterium tuberculosis; assay: Antibacterial activity against Mycobacterium tuberculosis H37Rv ATCC 27294T assessed as amikacin MIC at 0.25 ug/ml after 7 days by microdilution checkerboard assay; format: functional; settings: 168 h; summary of the method: as §1
[35] = tested on: Mycobacterium tuberculosis; assay: Antibacterial activity against Mycobacterium tuberculosis H37Rv ATCC 27294T assessed as ofloxacin MIC at 8 ug/ml after 7 days by microdilution checkerboard assay; format: functional; settings: 168 h; summary of the method: as §1
[36] = tested on: Mycobacterium tuberculosis; assay: Antibacterial activity against Mycobacterium tuberculosis H37Rv ATCC 27294T assessed as amikacin MIC at 0.5 ug/ml after 7 days by microdilution checkerboard assay; format: functional; settings: 168 h; summary of the method: as §1
[37] = tested on: Mycobacterium tuberculosis; assay: Antibacterial activity against Mycobacterium tuberculosis H37Rv ATCC 27294T assessed as isoniazid MIC at 1 ug/ml after 7 days by microdilution checkerboard assay; format: functional; settings: 168 h; summary of the method: as §1
[38] = tested on: Mycobacterium tuberculosis; assay: Antibacterial activity against Mycobacterium tuberculosis H37Rv ATCC 27294T assessed as rifampin MIC at 0.5 ug/ml after 7 days by microdilution checkerboard assay; format: functional; settings: 168 h; summary of the method: as §2

## CSc1ccc2c(c1)N(CCC1CCCCN1C)c1ccccc1S2 (stereo not drawn) [THIORIDAZINE]
[1]
  MIC: 1 µg/mL
[2]
  MIC: 1 µg/mL
[3]
  MIC: 0.25 µg/mL
[4]
  MIC: 16 µg/mL (≈ 43.2 µM)
[5]
  MIC: 1 µg/mL
[6]
  MIC: 1 µg/mL
[7]
  MIC: 3.12 µg/mL
[8]
  MIC: 6.25 µg/mL
[9]
  IC50: 5.5 µg/mL (≈ 14.8 µM)
[10]
  MIC: 0.0125 µg/mL
[11]
  MIC: 6.25 µg/mL
[12]
  MIC: 12.5 µg/mL
[13]
  MIC: 0.5 µg/mL
[14]
  MIC: 1.56 µg/mL
[15]
  MIC: 2 µg/mL
[16]
  MIC: 0.0312 µg/mL
[17]
  MIC: 1 µg/mL
[18]
  MIC: 0.0156 µg/mL
[19]
  MIC: 1 µg/mL
[20]
  MIC: 0.1 µg/mL
[21]
  MIC: 31 µg/mL (≈ 83.7 µM)
[22]
  MIC: 0.1 µg/mL
[23]
  MIC: 12.5 µg/mL
[24]
  MIC: 0.5 µg/mL
[25]
  MIC: 1 µg/mL
[26]
  MIC: 0.5 µg/mL
[27]
  MIC: 2 µg/mL
[28]
  MIC: 1 µg/mL
[29]
  MIC: 0.195 µg/mL
[30]
  MIC: 0.1 µg/mL
[31]
  MIC: 0.00156 µg/mL
[32]
  MIC: 0.1 µg/mL
[33]
  MIC: 0.5 µg/mL
[34]
  MIC: 1 µg/mL
[35]
  MIC: 0.0312 µg/mL
[36]
  MIC: 1 µg/mL
[37]
  MIC: 0.1 µg/mL
[38]
  MIC: 0.5 µg/mL
